We go through five compounds from publication PMC13022283 (Scientific Reports, 2026).

The target of one data set is T1, h-NTPDase1 (Homo sapiens, UniProt P49961).
T1 sequence (P49961 1-510): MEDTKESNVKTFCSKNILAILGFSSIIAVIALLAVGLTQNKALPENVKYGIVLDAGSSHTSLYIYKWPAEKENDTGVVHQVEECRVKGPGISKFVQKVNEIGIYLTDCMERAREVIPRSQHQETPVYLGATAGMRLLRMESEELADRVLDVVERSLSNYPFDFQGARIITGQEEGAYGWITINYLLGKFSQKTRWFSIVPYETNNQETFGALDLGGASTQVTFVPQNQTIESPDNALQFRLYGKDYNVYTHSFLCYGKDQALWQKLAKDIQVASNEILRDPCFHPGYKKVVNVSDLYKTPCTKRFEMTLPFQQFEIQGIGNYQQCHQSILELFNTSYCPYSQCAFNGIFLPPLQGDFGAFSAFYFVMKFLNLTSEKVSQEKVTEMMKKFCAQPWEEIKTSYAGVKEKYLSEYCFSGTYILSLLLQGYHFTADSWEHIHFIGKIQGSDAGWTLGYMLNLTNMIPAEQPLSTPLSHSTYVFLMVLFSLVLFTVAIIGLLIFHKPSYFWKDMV
The experiment in a line: h-NTPDase activity assay. Type of data set: biochemical. Conditions: for inhibition at 100 µM: read-out: % Inhibition h-NTPDase1.

The next data set has as its target T2, h-NTPDase3 (Homo sapiens, UniProt O75355).
T2 sequence (O75355 1-529): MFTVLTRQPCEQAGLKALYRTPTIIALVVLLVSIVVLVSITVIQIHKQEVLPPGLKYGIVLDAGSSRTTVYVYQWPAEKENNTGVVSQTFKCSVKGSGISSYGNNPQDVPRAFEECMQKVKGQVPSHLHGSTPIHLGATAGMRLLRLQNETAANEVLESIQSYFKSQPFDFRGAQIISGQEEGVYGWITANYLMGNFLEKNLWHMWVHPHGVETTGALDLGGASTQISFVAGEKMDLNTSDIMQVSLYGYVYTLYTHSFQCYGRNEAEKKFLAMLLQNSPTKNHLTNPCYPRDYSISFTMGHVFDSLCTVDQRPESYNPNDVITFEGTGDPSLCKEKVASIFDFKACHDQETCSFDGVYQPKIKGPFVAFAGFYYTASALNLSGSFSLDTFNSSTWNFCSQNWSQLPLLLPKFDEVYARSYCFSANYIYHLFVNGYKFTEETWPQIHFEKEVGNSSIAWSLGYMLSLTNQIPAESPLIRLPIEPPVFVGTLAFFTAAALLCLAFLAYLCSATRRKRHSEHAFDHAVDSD
The experiment in a line: h-NTPDase activity assay. It is filed as biochemical. The settings on record: for inhibition at 100 µM: read-out: % Inhibition h-NTPDase3. The method in brief: (§1)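 Human NTPDase1, -2, -3 or -8 came from COS-7 cells transfected with plasmids via Lipofectamine, harvested at 44–48 h, sonicated and cleared of nuclei, with protein measured by Bradford. Enzyme per well was 12, 37, 43 or 63 ng respectively. Compound (0.1 mM final) was pre-incubated 10 min at 37 °C in 50 mM Tris–HCl, 5 mM CaCl2, pH 7.4. The reaction was started with ATP (100 µM), run 15 min, and stopped with malachite green; Pi was read at 630 nm.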

Another data set concerns the target T3, h-NPP1 (Homo sapiens, UniProt P22413).
T3 sequence (P22413 1-925): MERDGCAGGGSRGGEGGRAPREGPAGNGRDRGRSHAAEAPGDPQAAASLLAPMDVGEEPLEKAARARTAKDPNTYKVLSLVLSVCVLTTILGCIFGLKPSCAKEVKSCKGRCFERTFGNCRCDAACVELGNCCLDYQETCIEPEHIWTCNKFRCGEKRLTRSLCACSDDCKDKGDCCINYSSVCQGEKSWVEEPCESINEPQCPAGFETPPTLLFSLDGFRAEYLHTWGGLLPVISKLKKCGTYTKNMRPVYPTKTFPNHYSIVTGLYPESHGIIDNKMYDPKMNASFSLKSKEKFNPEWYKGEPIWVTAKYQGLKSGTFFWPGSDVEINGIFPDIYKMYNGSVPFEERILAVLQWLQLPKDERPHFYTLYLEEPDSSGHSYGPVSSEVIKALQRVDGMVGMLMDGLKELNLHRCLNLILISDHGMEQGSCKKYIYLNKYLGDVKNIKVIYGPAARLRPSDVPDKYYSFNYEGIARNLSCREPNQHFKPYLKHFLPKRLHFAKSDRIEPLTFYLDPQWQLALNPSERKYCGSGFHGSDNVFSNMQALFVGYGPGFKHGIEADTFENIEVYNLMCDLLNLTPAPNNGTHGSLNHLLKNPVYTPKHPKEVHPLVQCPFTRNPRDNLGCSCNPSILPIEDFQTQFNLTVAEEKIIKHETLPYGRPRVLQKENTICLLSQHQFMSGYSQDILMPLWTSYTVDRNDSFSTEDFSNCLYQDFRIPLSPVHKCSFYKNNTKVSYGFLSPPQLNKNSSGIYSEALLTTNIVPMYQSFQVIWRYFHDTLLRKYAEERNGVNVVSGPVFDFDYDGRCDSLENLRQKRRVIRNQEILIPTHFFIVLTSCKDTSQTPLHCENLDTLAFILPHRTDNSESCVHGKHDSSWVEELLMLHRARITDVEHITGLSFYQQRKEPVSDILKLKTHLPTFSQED
The experiment in a line: h-NPP1 activity assay. Type of data set: biochemical. The settings on record: for inhibition at 100 µM: read-out: % Inhibition h-NPP1.

The next data set concerns the target T4, h-e5’NT (Homo sapiens, UniProt P21589).
T4 sequence (P21589 27-574): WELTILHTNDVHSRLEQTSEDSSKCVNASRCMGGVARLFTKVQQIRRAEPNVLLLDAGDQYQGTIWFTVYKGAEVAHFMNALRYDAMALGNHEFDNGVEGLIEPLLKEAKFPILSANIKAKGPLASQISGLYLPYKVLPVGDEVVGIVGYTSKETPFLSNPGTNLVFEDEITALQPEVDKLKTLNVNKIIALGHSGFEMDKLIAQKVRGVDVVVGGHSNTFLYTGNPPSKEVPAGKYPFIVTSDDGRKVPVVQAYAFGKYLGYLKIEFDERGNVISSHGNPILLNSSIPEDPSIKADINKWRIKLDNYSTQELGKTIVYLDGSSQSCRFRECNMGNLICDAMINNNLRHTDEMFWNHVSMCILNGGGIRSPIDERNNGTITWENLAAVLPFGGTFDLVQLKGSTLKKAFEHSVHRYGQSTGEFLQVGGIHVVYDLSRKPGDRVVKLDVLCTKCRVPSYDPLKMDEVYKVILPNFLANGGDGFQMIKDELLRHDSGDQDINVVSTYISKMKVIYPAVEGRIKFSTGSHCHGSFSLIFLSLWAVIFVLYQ
The experiment in a line: h-e5’NT activity assay. Type of data set: biochemical. The settings on record: for inhibition at 100 µM: read-out: % Inhibition h-e5’NT. The essentials: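 Human ecto-5′-nucleotidase from transfected COS-7 cells was pre-incubated 10 min at 37 °C with compound (0.1 mM final) in 50 mM Tris–HCl with MgCl₂ and CaCl₂, pH 7.4. The reaction was started with AMP (2 mM solution as added) and run 20 min at 37 °C. Released phosphate was detected with malachite green at 630 nm, in triplicate.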

The next data set can be described thus: MTT assay. It is filed as cell-based, human. The settings on record: human, MCF-7 breast cancer cells, MCF-7, 100 μM; for cytotoxicity at 24 h, 100 µM: % Cytotoxicity ± SD; for viability at 24 h, 100 µM: % Viability. (Tetrazolium dyes change colour on reduction, which living cells bring about.)
Data set [1] concerns MCF-7 breast cancer cells. The experiment in a line: MTT assay. It is filed as cell-based, human. The settings on record: MCF-7, 100 μM, 24 h, 100 µM.
The next data set concerns h-NTPDases. The experiment in a line: h-NTPDase activity assay, all four isoenzymes. It is filed as biochemical, human. The method in brief: as §1
Another data set has as its target T5, h-NTPDase2 (Homo sapiens, UniProt Q9Y5L3).
T5 sequence (Q9Y5L3 1-495): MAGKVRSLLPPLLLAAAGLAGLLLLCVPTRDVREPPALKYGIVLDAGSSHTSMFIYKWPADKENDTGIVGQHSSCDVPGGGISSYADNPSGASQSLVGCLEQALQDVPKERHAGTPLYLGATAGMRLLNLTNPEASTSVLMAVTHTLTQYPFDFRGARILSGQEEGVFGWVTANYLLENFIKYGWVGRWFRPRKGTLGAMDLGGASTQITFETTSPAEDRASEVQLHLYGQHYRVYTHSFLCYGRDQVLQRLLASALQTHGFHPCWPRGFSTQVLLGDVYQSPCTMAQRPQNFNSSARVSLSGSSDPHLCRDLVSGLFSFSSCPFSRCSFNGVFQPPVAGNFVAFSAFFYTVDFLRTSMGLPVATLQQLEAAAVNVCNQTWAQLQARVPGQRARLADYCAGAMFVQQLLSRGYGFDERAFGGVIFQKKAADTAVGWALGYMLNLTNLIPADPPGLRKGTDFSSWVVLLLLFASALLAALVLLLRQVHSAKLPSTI
The experiment in a line: h-NTPDase activity assay. Conditions: for inhibition at 100 µM: read-out: % Inhibition h-NTPDase2. Type of data set: biochemical.

Another data set deals with T6, h-NTPDase8 (Homo sapiens, UniProt Q5MY95).
T6 sequence (Q5MY95 1-495): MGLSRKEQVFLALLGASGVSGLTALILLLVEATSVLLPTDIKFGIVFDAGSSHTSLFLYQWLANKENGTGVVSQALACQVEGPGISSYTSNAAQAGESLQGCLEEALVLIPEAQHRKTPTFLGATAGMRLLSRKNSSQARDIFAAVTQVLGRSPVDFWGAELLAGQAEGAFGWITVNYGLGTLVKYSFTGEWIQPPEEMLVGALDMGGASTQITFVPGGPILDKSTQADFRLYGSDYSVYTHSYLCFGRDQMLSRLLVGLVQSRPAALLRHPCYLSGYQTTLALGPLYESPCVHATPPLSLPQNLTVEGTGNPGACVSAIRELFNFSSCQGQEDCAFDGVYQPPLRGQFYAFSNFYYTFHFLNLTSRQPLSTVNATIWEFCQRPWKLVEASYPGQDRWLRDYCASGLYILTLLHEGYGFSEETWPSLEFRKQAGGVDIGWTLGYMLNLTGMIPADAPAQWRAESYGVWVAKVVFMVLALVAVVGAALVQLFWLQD
Put plainly: h-NTPDase activity assay. Type of data set: biochemical.

For data set [2], the system named is h-NTPDase1, -2, -3, and -8 isoenzymes, h-NPP1, and h-e5′NT. The experiment in a line: Enzymatic assays, all ectonucleotidases. Type of data set: biochemical, human. The settings on record: at 100 µM.

The structures appear in SMILES notation.

One may read the inhibition as how much of the control response was suppressed. As a reminder, the IC50 is the concentration that inhibits the measured activity by half. A low value points to higher potency. In general, viability refers to a read-out of living cells in per cent, often relative to untreated cells.

In the case of `O=C(NCc1ccc(Cl)cc1)c1ccc2ncccc2c1` [Compound 4a, N-(4-chlorobenzyl)quinoline-6-carboxamide], the inhibition at 100 µM at h-NTPDase1 was 37%; on h-NTPDase3, 30.6%; on h-NPP1, 67%; at h-e5’NT, 67.9%. The IC50 at h-NPP1 came to 0.23 ± 0.02 µM; against h-e5’NT, 92 ± 20 nM. Besides, the cytotoxicity at 24 h, 100 µM in the data set “MTT assay” amounted to 37%. The same compound registered a viability at 24 h, 100 µM in the data set “MTT assay” of 62.7%. For the same compound, in [1], the “% Cytotoxicity ± SD” value worked out at 37.3 ± 1.80%. The “activity against all four h-NTPDase isoenzymes” value (from here on “activity”) in the data set with h-NTPDases is reported as “poor activity”.

As to `COc1ccc(CNC(=O)c2ccc3ncccc3c2)c(OC)c1` [Compound 4i, N-(2,4-dimethoxybenzyl)quinoline-6-carboxamide], the inhibition at 100 µM turned out to be 19.5% at h-NTPDase1; 39.6% on h-NTPDase2; 25.1% on h-NTPDase3; 29.8% on h-NTPDase8 (read-out: % Inhibition h-NTPDase8, at 100 µM); 54.9% at h-e5’NT. It took 990 ± 130 nM to reach half-maximal inhibition against h-e5’NT (IC50). In the data set “MTT assay”, this compound had a cytotoxicity at 24 h, 100 µM of 41.5 ± 0.31%. The compound also displayed a viability at 24 h, 100 µM in the data set “MTT assay” of 58.5%. The “% inhibition for all enzymes except h-e5′NT” value in data set [2] is listed as “less than 50%”. Further, the “activity” value with h-NTPDases was “poor activity”.

Take `O=C(NCc1ccc(Cl)cc1Cl)c1ccc2ncccc2c1` [Compound 4j, N-(2,4-dichlorobenzyl)quinoline-6-carboxamide]: the inhibition at 100 µM came to 33.1% on h-NTPDase1; 26.2% on h-NTPDase2; 35.6% at h-NTPDase3; 85.5% at h-NPP1; 72.4% on h-e5’NT. The half-maximal inhibitory concentration (IC50) on h-NPP1 was 13.5 ± 1.24 µM; at h-e5’NT, 440 ± 70 nM. In addition, the cytotoxicity at 24 h, 100 µM in “MTT assay” was 55 ± 1.36%. Moreover, the viability at 24 h, 100 µM in the data set “MTT assay” fell in the range of 43 to 45%. The “% Viability” value in [1] turned out to be 45.0%. In addition, the “activity” value with h-NTPDases is reported as “poor activity”.

For `Nc1c(S(=O)(=O)O)cc(Nc2ccc(Nc3nc(Cl)nc(Nc4cccc(S(=O)(=O)O)c4)n3)c(S(=O)(=O)O)c2)c2c1C(=O)c1ccccc1C2=O` [Reactive blue 2, reference compound], the IC50 against h-NTPDase1 turned out to be 16.1 ± 1.02 µM; against h-NTPDase2 it was 24.1 ± 3.01 µM; at h-NTPDase3, 4.31 ± 0.41 µM; against h-NTPDase8, 101 ± 2.34 µM.

Turning to `Cc1ccc(C(=O)Nc2ccc(S(=O)(=O)O)c3cc(S(=O)(=O)O)cc(S(=O)(=O)O)c23)cc1NC(=O)c1cccc(NC(=O)Nc2cccc(C(=O)Nc3cc(C(=O)Nc4ccc(S(=O)(=O)O)c5cc(S(=O)(=O)O)cc(S(=O)(=O)O)c45)ccc3C)c2)c1` [Suramin, reference compound], inhibition against h-e5’NT was half-maximal at 42100 ± 7800 nM (IC50).
